The conditions of data set [1]: cited from earlier work.
A short description of data set [2]: Stability test of Sec-containing peptides in oxygenated buffer. The conditions noted are these: for β-syn elimination: dehydroalanine-containing peptide (species D) by MS: 96 h in oxygenated KP buffer pH 8.0, 25 °C, positive ESI-MS, linear ion trap; for Deselenization seen as red selenium precipitate / color change: peptide 1 mM in oxygenated KP buffer pH 8.0, 96 h, visual inspection. Format: physicochemical. The method in brief:
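Test peptides incubated in oxygenated KP buffer, pH 8.0, at 25 °C. Aliquots taken at 24, 48 and 96 h and centrifuged to pellet precipitated selenium. For MS, samples from time zero and 96 h were infused through a guard column at 10 μL/min into 100 μL/min 50/50 water/acetonitrile with 0.1% formic acid, using positive ESI and a linear ion trap scan over m/z 200–1800. Tubes with 1 mM peptide were photographed.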

Consider `O=c1c2ccccc2[se]n1-c1ccccc1` [ebselen, 2-phenyl-1,2-benzisoselenazol-3(2H)-one], for which the Water solubility entry in data set [1] is recorded as “not water soluble”. On to “H-(αMe)Sec-Gly-Thr-Thr-Val-Arg-Asp-Tyr-Thr-Gln-OH [peptide 11]”, for which, in data set [2], the “β-syn elimination: dehydroalanine-containing peptide (species D) by MS” value is “absent” and the “Deselenization seen as red selenium precipitate / color change” value is “no color change was observed”. As for “H-Sec-Gly-Thr-Thr-Val-Arg-Asp-Tyr-Thr-Gln-OH [peptide 12]”, in data set [2], the “β-syn elimination: dehydroalanine-containing peptide (species D) by MS” value is reported as “β-syn elimination occurred” and the “Deselenization seen as red selenium precipitate / color change” value was “red precipitate clearly forms”.

These data come from article PMC6785838 (Journal of peptide science : an official publication of the …, 2019).
